The source of these data is ChEMBL document CHEMBL1138571, “Design, synthesis and evaluation of tetrahydropyran based COX-1/-2 inhibitors” (Eur J Med Chem, 2009).

The target in experiment [1] is T1, Prostaglandin G/H synthase 1 (Ovis aries) (UniProt P05979).
T1 sequence (whole entry): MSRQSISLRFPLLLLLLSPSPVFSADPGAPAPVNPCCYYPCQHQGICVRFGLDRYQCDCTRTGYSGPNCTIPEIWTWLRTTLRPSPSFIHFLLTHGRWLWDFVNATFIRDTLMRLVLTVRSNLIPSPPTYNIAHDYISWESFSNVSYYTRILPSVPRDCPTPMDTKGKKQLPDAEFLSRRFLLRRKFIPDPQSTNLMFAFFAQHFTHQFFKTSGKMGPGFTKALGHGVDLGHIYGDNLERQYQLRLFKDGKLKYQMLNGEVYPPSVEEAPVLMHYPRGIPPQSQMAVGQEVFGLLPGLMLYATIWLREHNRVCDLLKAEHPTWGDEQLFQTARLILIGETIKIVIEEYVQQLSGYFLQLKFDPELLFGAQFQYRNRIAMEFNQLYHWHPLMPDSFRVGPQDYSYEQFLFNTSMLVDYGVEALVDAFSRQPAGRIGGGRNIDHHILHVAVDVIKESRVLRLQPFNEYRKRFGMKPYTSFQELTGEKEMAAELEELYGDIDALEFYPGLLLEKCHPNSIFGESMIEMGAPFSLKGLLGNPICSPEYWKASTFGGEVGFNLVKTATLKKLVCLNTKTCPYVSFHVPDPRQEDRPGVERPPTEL
In words: Inhibition of ovine COX1 at 10 uM. In a few lines: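 Ovine COX-1 enzyme assay in 96-well format following a standard procedure. Compounds were tested at a single concentration of 10^-5 M, in duplicate. Results are expressed as % inhibition.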

The target of experiment [2] is T2, Prostaglandin G/H synthase 2 (Ovis aries, UniProt P79208).
T2 sequence (P79208 whole entry): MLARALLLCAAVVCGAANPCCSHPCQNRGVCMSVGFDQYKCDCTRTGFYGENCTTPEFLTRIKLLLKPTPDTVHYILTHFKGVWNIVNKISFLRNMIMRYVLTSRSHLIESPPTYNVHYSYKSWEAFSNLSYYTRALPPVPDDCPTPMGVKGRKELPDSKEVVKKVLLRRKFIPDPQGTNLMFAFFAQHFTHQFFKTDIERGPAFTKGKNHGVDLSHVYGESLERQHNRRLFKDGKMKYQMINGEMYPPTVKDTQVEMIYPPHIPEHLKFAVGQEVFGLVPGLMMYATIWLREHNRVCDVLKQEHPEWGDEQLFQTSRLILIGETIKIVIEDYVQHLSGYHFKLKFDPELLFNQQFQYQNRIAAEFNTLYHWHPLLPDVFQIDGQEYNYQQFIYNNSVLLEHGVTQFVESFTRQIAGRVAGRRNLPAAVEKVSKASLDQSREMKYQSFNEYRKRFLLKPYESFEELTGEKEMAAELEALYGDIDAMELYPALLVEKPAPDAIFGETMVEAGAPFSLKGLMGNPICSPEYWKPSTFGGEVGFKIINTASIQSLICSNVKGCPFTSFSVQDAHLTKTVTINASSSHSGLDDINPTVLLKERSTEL
In words: Inhibition of ovine COX2.

In experiment [3] the target is T3, Prostaglandin G/H synthase 1 (Ovis aries, UniProt P05979).
T3 sequence (P05979 whole entry): T1 sequence (whole entry)
In words: Inhibition of ovine COX1.

As for `CC(C)Cc1ccc(C(C)C(=O)O)cc1` (configuration not stated), the inhibition (as a rule, the drop in the measured response relative to a control, in per cent) in experiment [1] was found to be 96%.
As to `C[C@]1(O)C[C@@H](CSC#N)O[C@@H](c2ccc(Br)cc2)C1`, the IC50 in experiment [2] and in experiment [3] was more than 10 µM in each case. Further, the inhibition in experiment [1] was 32%.
As to `CCSC[C@@H]1C[C@](C)(O)C[C@H](c2ccc([N+](=O)[O-])cc2)O1`, the IC50 in experiment [2] and in experiment [3] was more than 10 µM in each case. This compound also returned an inhibition in experiment [1] of 34%.
`CCSC[C@@H]1C[C@](C)(O)C[C@H](c2ccc(F)cc2)O1`: the figures for the IC50 in experiment [2] and in experiment [3] were less than 1 µM and more than 10 µM, respectively. The inhibition in experiment [1] is 42%.
Taken in the same sequence, the figures for `C[C@]1(O)C[C@@H](CSC#N)O[C@@H](c2ccc(F)cc2)C1` were 1 µM, more than 10 µM and 34%.
Taken in the same sequence, the figures for `CCSC[C@@H]1C[C@](C)(O)C[C@H](c2ccc(Br)cc2)O1` were more than 10 µM, more than 10 µM and 24%.
In the case of `CCSC[C@@H]1C[C@](C)(O)C[C@H](c2ccc(Cl)cc2)O1`, the IC50 in experiment [2] and in experiment [3] was more than 10 µM throughout. Further, the inhibition in experiment [1] is 34%.
Consider `C[C@]1(O)C[C@@H](CSC#N)O[C@@H](c2ccc([N+](=O)[O-])cc2)C1`, for which the IC50 in experiment [2] and in experiment [3] was more than 10 µM in each case. The same compound had an inhibition in experiment [1] of 29%.
